Test results published in ChEMBL document CHEMBL1141482, “Selective, high affinity A(2B) adenosine receptor antagonists: N-1 monosubstituted 8-(pyrazol-4-yl)xanthines” (Bioorg Med Chem Lett, 2008).

What was measured:
Adenosine receptor A1 = biological target: T1, Adenosine receptor A1 (Homo sapiens, UniProt P30542); assay: Displacement of [3H]-CPX from human A1 receptor expressed in CHO cell membranes
T1 sequence (P30542 whole entry): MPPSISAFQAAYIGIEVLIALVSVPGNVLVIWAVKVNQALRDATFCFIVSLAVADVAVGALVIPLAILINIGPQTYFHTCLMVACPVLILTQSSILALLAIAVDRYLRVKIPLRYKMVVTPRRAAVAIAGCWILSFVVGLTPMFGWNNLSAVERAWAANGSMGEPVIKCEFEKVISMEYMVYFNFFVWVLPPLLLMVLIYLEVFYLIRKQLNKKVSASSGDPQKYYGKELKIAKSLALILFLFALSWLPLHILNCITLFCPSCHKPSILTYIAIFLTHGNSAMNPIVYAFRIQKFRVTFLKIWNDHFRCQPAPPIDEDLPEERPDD
Outline: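 Competitive binding on membranes prepared from A1-expressing CHO cells, radioligand 3H-CPX at 0.5 nM.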

Adenosine receptor A3 = biological target: T2, Adenosine receptor A3 (Homo sapiens, UniProt P0DMS8); assay: Displacement of [125I]-AB-MECA from human A3 receptor expressed in CHO cells; format: cell-based
T2 sequence (P0DMS8 whole entry): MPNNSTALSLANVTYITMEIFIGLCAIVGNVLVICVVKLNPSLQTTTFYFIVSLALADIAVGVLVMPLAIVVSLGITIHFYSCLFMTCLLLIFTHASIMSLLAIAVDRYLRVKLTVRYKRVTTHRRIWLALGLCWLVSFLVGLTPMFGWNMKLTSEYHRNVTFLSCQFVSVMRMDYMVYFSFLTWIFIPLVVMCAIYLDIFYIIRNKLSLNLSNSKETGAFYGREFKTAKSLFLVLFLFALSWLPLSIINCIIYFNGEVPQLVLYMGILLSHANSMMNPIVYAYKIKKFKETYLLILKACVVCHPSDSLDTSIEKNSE
Outline: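 A3 binding: competition for sites labeled by 125I-AB-MECA using CHO cells expressing the A3 receptor.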

Homo sapiens [1] = organism: Homo sapiens; assay: Selectivity for human A2B receptor over human A1 receptor
Adenosine receptor A2a = Adenosine receptor A2a (Homo sapiens, UniProt P29274); assay: Displacement of [3H]ZM241385 from human A2A receptor expressed in HEK293 cell membranes
Sequence of Adenosine receptor A2a (P29274 whole entry): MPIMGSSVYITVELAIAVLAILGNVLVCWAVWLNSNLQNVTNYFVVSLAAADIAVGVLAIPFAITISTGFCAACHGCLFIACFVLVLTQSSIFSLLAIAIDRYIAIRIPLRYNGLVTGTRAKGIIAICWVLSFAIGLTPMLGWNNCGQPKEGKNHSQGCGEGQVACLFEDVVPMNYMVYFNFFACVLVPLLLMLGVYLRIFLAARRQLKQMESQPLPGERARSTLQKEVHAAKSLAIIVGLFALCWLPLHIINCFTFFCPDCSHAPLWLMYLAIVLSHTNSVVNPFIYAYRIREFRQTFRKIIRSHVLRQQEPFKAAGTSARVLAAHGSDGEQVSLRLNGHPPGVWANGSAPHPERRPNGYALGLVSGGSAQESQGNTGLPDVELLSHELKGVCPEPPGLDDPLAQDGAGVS
Outline: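 A2A affinity by competition with 3H-ZM241385 (2 nM) for binding sites in membranes from HEK-A2A cells.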

Homo sapiens [2] = organism: Homo sapiens; assay: Selectivity for human A2B receptor over human A2A receptor
Homo sapiens [3] = organism: Homo sapiens; assay: Selectivity for human A2B receptor over human A3 receptor
Adenosine receptor A2b = biological target: T3, Adenosine receptor A2b (Homo sapiens, UniProt P29275); assay: Displacement of [3H]-ZM241385 from human A2B receptor expressed in HEK293 cell membranes
T3 sequence (P29275 whole entry): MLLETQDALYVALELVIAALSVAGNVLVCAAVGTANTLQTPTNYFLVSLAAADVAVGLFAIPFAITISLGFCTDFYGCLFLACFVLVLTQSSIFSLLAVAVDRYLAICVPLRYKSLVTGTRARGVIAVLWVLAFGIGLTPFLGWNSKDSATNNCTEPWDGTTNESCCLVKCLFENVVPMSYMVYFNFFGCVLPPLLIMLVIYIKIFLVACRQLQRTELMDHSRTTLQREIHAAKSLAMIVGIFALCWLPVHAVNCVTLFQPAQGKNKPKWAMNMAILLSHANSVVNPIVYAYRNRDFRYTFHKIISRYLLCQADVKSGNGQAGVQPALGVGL
Outline: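 Membranes from HEK cells expressing A2B; binding sites labeled with 3H-ZM241385 at 14 nM and displaced competitively.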

Structure (SMILES): O=c1[nH]c2nc(-c3cnn(Cc4noc(-c5ccc(C(F)(F)F)cc5)n4)c3)[nH]c2c(=O)n1CC1CC1
- Ki (Adenosine receptor A1): > 6 µM
- Ki (Adenosine receptor A3): > 9 µM
- Ratio Ki (Homo sapiens [1]): > 460
- Ki (Adenosine receptor A2a): > 5 µM
- Ratio Ki (Homo sapiens [2]): > 380
- Ratio Ki (Homo sapiens [3]): > 700
- Ki (Adenosine receptor A2b): 0.013 µM

Structure (SMILES): CC(C)Cn1c(=O)[nH]c2nc(-c3cnn(Cc4cccc(F)c4)c3)[nH]c2c1=O
- Ki (Adenosine receptor A1): > 6 µM
- Ki (Adenosine receptor A3): 1.6 µM
- Ratio Ki (Homo sapiens [1]): > 250
- Ki (Adenosine receptor A2a): > 5 µM
- Ratio Ki (Homo sapiens [2]): > 200
- Ratio Ki (Homo sapiens [3]): 70
- Ki (Adenosine receptor A2b): 0.024 µM

Structure (SMILES): CC(C)Cn1c(=O)[nH]c2nc(-c3cnn(Cc4cccc(C(F)(F)F)c4)c3)[nH]c2c1=O
- Ki (Adenosine receptor A1): > 6 µM
- Ki (Adenosine receptor A3): > 9 µM
- Ratio Ki (Homo sapiens [1]): > 210
- Ki (Adenosine receptor A2a): > 5 µM
- Ratio Ki (Homo sapiens [2]): > 180
- Ratio Ki (Homo sapiens [3]): > 320
- Ki (Adenosine receptor A2b): 0.028 µM

Structure (SMILES): CCCn1c(=O)[nH]c2nc(-c3cnn(Cc4noc(-c5ccccc5)n4)c3)[nH]c2c1=O
- Ki (Adenosine receptor A1): 3.5 µM
- Ki (Adenosine receptor A3): > 9 µM
- Ratio Ki (Homo sapiens [1]): 200
- Ki (Adenosine receptor A2a): > 5 µM
- Ratio Ki (Homo sapiens [2]): > 300
- Ratio Ki (Homo sapiens [3]): > 600
- Ki (Adenosine receptor A2b): 0.015 µM
